Values after ≈ are worked out from the molar mass of the structure shown. Numbered stars: 1 amine (or outer) side, 2 acyl side, 3 side chain; on linkers, the order of the positions; unused ones are H or OH. Bridge positions count the residues as written; N and C are the ends. Square brackets hold non-standard residues; d marks the D form. Peptide text beside a SMILES is read from it. * marks the point of attachment. Orn(4R-OH,5R-OH) = O=C([C@H](C[C@@H](O)[C@@H](O)N[*:3])N[*:1])[*:2]; Benzoyl(4-(biphenyl-4-yl)) = O=C(c1ccc(-c2ccc(-c3ccccc3)cc2)cc1)*; X16 = O=C(c1ccc(OCCOCCC23C[C@H]4C[C@@H](C2)C[C@@H](C3)C4)cc1)*; hTyr(3S-OH,4S-OH) = N[C@H](C(=O)O)[C@H](O)[C@@H](O)c1ccc(O)cc1; Benzoyl(4-(4-OctO-Ph)) = CCCCCCCCOc1ccc(-c2ccc(C(=O)*)cc2)cc1; X3 = CC(C)(C)OCCOc1ccc(C#Cc2ccc(-c3ccc(C(=O)*)cc3)cc2)cc1; X4 = CC(C)(C)OCCOc1ccc(-c2ccc(-c3ccc(C(=O)*)cc3)cc2)cc1; X17 = CCCCOCCOc1ccc(C#Cc2ccc(-c3ccc(C(=O)*)cc3)cc2)cc1; X20 = CCCCCOc1ccc(C#Cc2ccc(-c3ccc(C(=O)*)cc3)cc2)cc1; X6 = CCCCOCCOc1ccc(-c2ccc(-c3ccc(C(=O)*)cc3)cc2)cc1; X7 = CCCCCCOc1ccc(-c2ccc(-c3ccc(C(=O)*)cc3)cc2)cc1; X2 = CCCOc1ccc(C#Cc2ccc(-c3ccc(C(=O)*)cc3)cc2)cc1; Pro(3S-OH,4S-Me) = C[C@H]1CN[C@H](C(=O)O)[C@H]1O; X14 = COc1ccc(C#Cc2ccc(-c3ccc(C(=O)*)cc3)cc2)cc1; Benzoyl(4-octyloxy) = CCCCCCCCOc1ccc(C(=O)*)cc1; X5 = O=C(c1ccc(C#Cc2ccc(C#Cc3ccccc3)cc2)cc1)*; X8 = O=C(c1ccc(-c2ccc(C#Cc3ccccc3)cc2)cc1)*; X9 = CCCCCCCCCCOc1ccc2cc(C(=O)*)ccc2c1; Hyp = O=C(O)[C@@H]1C[C@@H](O)CN1
Experiments:
Candida albicans [1] = assay: In vivo antifungal activity administered intraperitoneally against Candida albicans infections in mice.; assay type: functional; conditions: ip
How it was run: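 Male ICR mice (18-20 g), X-irradiated with 400 r 24 h before iv tail-vein infection with 2 × 10^6 C. albicans A26 cells in saline. Compounds suspended in β-cyclodextrin, given parenterally at 0, 4, 24 and 48 h post-infection. 10 mice per dose, top dose 10 mg/kg with 2-fold dilutions down to 0.039 mg/kg. 7-day survival; ED50 by Reed-Muench.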

Candida albicans [2] = assay: In vivo antifungal activity administered orally against Candida albicans infections in mice.; assay type: functional; conditions: po
How it was run: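 X-irradiated (400 r, 24 h prior) male ICR mice infected iv with 2 × 10^6 C. albicans A26 cells. Oral gavage in cremophor (5%)/linoleic acid (8%)/water vehicle, b.i.d. × 4 starting immediately post-infection. 10 mice per dose level. Study ends at day 7; ED50 = dose giving 50% survival, by Reed-Muench.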

[3] = target: Beta-1,3-glucan synthase (Candida albicans) (UniProt O13428); assay: In vitro inhibition of glucan synthase obtained from Candida albicans at a concentration of 10 ug/mL.
Chain of Beta-1,3-glucan synthase (Candida albicans) (O13428 as listed by the source): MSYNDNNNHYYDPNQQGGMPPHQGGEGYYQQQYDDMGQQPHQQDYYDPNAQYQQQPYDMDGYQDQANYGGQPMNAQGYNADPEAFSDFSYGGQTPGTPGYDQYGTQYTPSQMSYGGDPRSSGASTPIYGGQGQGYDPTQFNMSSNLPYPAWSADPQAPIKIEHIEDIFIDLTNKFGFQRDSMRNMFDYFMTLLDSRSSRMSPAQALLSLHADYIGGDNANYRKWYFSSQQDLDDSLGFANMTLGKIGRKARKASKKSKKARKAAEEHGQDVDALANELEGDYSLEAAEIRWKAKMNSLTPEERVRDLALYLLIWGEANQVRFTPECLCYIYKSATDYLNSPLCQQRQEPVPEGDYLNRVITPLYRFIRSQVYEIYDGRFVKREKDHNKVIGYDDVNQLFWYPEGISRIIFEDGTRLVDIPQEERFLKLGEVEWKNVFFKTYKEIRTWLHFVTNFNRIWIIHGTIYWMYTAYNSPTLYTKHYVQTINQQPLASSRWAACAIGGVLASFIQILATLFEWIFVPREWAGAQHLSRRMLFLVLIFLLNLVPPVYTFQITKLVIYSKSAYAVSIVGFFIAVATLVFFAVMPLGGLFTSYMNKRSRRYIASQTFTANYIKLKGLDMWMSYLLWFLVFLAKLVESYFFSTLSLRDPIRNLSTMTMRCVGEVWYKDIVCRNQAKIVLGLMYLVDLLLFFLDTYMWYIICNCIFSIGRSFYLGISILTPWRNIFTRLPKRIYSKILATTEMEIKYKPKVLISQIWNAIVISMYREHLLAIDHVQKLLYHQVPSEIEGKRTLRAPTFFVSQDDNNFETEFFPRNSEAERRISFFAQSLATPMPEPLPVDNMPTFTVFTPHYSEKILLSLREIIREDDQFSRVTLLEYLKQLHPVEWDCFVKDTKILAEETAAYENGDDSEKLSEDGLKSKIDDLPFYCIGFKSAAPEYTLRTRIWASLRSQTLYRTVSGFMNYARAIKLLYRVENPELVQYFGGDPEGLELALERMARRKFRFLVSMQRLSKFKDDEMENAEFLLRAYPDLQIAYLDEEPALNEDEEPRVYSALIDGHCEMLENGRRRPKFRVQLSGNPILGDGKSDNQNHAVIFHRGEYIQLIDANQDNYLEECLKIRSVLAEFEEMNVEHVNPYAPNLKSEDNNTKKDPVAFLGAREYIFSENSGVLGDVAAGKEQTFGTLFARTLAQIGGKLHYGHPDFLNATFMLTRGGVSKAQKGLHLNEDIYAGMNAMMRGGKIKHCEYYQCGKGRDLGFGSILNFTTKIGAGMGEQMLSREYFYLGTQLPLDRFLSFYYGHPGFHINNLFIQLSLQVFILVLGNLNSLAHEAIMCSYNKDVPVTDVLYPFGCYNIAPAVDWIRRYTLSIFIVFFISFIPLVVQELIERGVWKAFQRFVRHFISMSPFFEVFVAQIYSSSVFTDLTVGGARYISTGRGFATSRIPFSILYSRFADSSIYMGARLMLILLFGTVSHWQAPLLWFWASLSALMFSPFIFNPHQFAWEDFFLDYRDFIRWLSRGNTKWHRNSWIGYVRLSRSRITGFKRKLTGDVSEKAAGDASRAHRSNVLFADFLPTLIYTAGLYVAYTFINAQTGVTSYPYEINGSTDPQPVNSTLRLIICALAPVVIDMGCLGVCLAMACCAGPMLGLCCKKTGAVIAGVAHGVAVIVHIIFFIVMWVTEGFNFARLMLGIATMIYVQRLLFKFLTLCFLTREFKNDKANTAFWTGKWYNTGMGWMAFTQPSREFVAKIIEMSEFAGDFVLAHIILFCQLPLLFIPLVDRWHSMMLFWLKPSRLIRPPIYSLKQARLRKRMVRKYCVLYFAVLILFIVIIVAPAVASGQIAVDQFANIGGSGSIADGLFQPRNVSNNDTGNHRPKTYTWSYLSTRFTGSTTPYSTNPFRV
How it was run: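 Purified, solubilized β-(1,3)-D-glucan synthase prepared from C. albicans. Percent inhibition measured at 10 µg/mL compound, single determination.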

Candida albicans [4] = assay: Antifungal activity against Candida albicans; assay type: functional
How it was run: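 Broth microdilution, C. albicans A26 (ATCC 62342) grown on Sabouraud dextrose agar at 35 °C; inoculum 1 × 10^5 conidia/mL in antibiotic 3 broth. Compounds dissolved at 1.0 mg/mL in methanol, 2-fold serial dilutions from 80 µg/mL, duplicate. Read after 48 h at 35 °C. MIC = lowest concentration completely inhibiting visible growth.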

Row | Compound | ED50 (Candida albicans [1]) [mg/kg] | ED50 (Candida albicans [2]) [mg/kg] | inhibition [3] [%] | MIC (Candida albicans [4]) [µg/mL]
1 | C[C@@H](O)[C@@H]1NC(=O)[C@H]([C@H](O)[C@@H](O)c2ccc(O)cc2)NC(=O)[C@@H]2C[C@@H](O)CN2C(=O)[C@H]([C@@H](C)O)NC(=O)[C@@H](NC(=O)c2ccc(-c3ccc(C#Cc4ccccc4)cc3)cc2)C[C@@H](O)[C@@H](O)NC(=O)[C@@H]2[C@@H](O)[C@@H](C)CN2C1=O (X8-[Orn(4R-OH,5R-OH)]T[Hyp][hTyr(3S-OH,4S-OH)]T[Pro(3S-OH,4S-Me)]; lactam 1-C) | 0.6 | 18.8 | 75.8 | 0.039 (≈ 0.0362 µM)
2 | CCCCOCCOc1ccc(-c2ccc(-c3ccc(C(=O)N[C@H]4C[C@@H](O)[C@@H](O)NC(=O)[C@@H]5[C@@H](O)[C@@H](C)CN5C(=O)[C@H]([C@@H](C)O)NC(=O)[C@H]([C@H](O)[C@@H](O)c5ccc(O)cc5)NC(=O)[C@@H]5C[C@@H](O)CN5C(=O)[C@H]([C@@H](C)O)NC4=O)cc3)cc2)cc1 (X6-[Orn(4R-OH,5R-OH)]T[Hyp][hTyr(3S-OH,4S-OH)]T[Pro(3S-OH,4S-Me)]; lactam 1-C) | 0.3 | 13.6 | 80.1 | 0.03 (≈ 0.0256 µM)
3 | CCCCCCCCOc1ccc(C(=O)N[C@H]2C[C@@H](O)[C@@H](O)NC(=O)[C@@H]3[C@@H](O)[C@@H](C)CN3C(=O)[C@H]([C@@H](C)O)NC(=O)[C@H]([C@H](O)[C@@H](O)c3ccc(O)cc3)NC(=O)[C@@H]3C[C@@H](O)CN3C(=O)[C@H]([C@@H](C)O)NC2=O)cc1 [CILOFUNGIN] ({Benzoyl(4-octyloxy)}-[Orn(4R-OH,5R-OH)]T[Hyp][hTyr(3S-OH,4S-OH)]T[Pro(3S-OH,4S-Me)]; lactam 1-C) | 7.6 | > 400 | 76 | 0.312 (≈ 0.303 µM)
4 | C[C@@H](O)[C@@H]1NC(=O)[C@H]([C@H](O)[C@@H](O)c2ccc(O)cc2)NC(=O)[C@@H]2C[C@@H](O)CN2C(=O)[C@H]([C@@H](C)O)NC(=O)[C@@H](NC(=O)c2ccc(-c3ccc(-c4ccccc4)cc3)cc2)C[C@@H](O)[C@@H](O)NC(=O)[C@@H]2[C@@H](O)[C@@H](C)CN2C1=O ({Benzoyl(4-(biphenyl-4-yl))}-[Orn(4R-OH,5R-OH)]T[Hyp][hTyr(3S-OH,4S-OH)]T[Pro(3S-OH,4S-Me)]; lactam 1-C) | 1.3 | > 50 | 78.8 | 0.078 (≈ 0.074 µM)
5 | CCCCCOc1ccc(C#Cc2ccc(-c3ccc(C(=O)N[C@H]4C[C@@H](O)[C@@H](O)NC(=O)[C@@H]5[C@@H](O)[C@@H](C)CN5C(=O)[C@H]([C@@H](C)O)NC(=O)[C@H]([C@H](O)[C@@H](O)c5ccc(O)cc5)NC(=O)[C@@H]5C[C@@H](O)CN5C(=O)[C@H]([C@@H](C)O)NC4=O)cc3)cc2)cc1 (X20-[Orn(4R-OH,5R-OH)]T[Hyp][hTyr(3S-OH,4S-OH)]T[Pro(3S-OH,4S-Me)]; lactam 1-C) |  | 8.8 | 82.3 | < 0.01
6 | CCCCCCCCOc1ccc(-c2ccc(C(=O)N[C@H]3C[C@@H](O)[C@@H](O)NC(=O)[C@@H]4[C@@H](O)[C@@H](C)CN4C(=O)[C@H]([C@@H](C)O)NC(=O)[C@H]([C@H](O)[C@@H](O)c4ccc(O)cc4)NC(=O)[C@@H]4C[C@@H](O)CN4C(=O)[C@H]([C@@H](C)O)NC3=O)cc2)cc1 ({Benzoyl(4-(4-OctO-Ph))}-[Orn(4R-OH,5R-OH)]T[Hyp][hTyr(3S-OH,4S-OH)]T[Pro(3S-OH,4S-Me)]; lactam 1-C) | 0.5 | 27.3 | 81.5 | 0.0025 (≈ 0.00226 µM)
7 | CCCOc1ccc(C#Cc2ccc(-c3ccc(C(=O)N[C@H]4C[C@@H](O)[C@@H](O)NC(=O)[C@@H]5[C@@H](O)[C@@H](C)CN5C(=O)[C@H]([C@@H](C)O)NC(=O)[C@H]([C@H](O)[C@@H](O)c5ccc(O)cc5)NC(=O)[C@@H]5C[C@@H](O)CN5C(=O)[C@H]([C@@H](C)O)NC4=O)cc3)cc2)cc1 (X2-[Orn(4R-OH,5R-OH)]T[Hyp][hTyr(3S-OH,4S-OH)]T[Pro(3S-OH,4S-Me)]; lactam 1-C) | 0.4 | 7 | 83.5 | < 0.01
8 | C[C@@H](O)[C@@H]1NC(=O)[C@H]([C@H](O)[C@@H](O)c2ccc(O)cc2)NC(=O)[C@@H]2C[C@@H](O)CN2C(=O)[C@H]([C@@H](C)O)NC(=O)[C@@H](NC(=O)c2ccc(OCCOCCC34C[C@H]5C[C@@H](C3)C[C@@H](C4)C5)cc2)C[C@@H](O)[C@@H](O)NC(=O)[C@@H]2[C@@H](O)[C@@H](C)CN2C1=O (X16-[Orn(4R-OH,5R-OH)]T[Hyp][hTyr(3S-OH,4S-OH)]T[Pro(3S-OH,4S-Me)]; lactam 1-C) |  | > 50 | 72.3 | 0.039 (≈ 0.0347 µM)
9 | COc1ccc(C#Cc2ccc(-c3ccc(C(=O)N[C@H]4C[C@@H](O)[C@@H](O)NC(=O)[C@@H]5[C@@H](O)[C@@H](C)CN5C(=O)[C@H]([C@@H](C)O)NC(=O)[C@H]([C@H](O)[C@@H](O)c5ccc(O)cc5)NC(=O)[C@@H]5C[C@@H](O)CN5C(=O)[C@H]([C@@H](C)O)NC4=O)cc3)cc2)cc1 (X14-[Orn(4R-OH,5R-OH)]T[Hyp][hTyr(3S-OH,4S-OH)]T[Pro(3S-OH,4S-Me)]; lactam 1-C) |  | 19 | 81 | 0.02 (≈ 0.018 µM)
10 | C[C@@H](O)[C@@H]1NC(=O)[C@H]([C@H](O)[C@@H](O)c2ccc(O)cc2)NC(=O)[C@@H]2C[C@@H](O)CN2C(=O)[C@H]([C@@H](C)O)NC(=O)[C@@H](NC(=O)c2ccc(-c3ccc(-c4ccc(OCCOC(C)(C)C)cc4)cc3)cc2)C[C@@H](O)[C@@H](O)NC(=O)[C@@H]2[C@@H](O)[C@@H](C)CN2C1=O (X4-[Orn(4R-OH,5R-OH)]T[Hyp][hTyr(3S-OH,4S-OH)]T[Pro(3S-OH,4S-Me)]; lactam 1-C) | 0.4 | 21.3 | 76.1 | 0.06 (≈ 0.0513 µM)
11 | C[C@@H](O)[C@@H]1NC(=O)[C@H]([C@H](O)[C@@H](O)c2ccc(O)cc2)NC(=O)[C@@H]2C[C@@H](O)CN2C(=O)[C@H]([C@@H](C)O)NC(=O)[C@@H](NC(=O)c2ccc(C#Cc3ccc(C#Cc4ccccc4)cc3)cc2)C[C@@H](O)[C@@H](O)NC(=O)[C@@H]2[C@@H](O)[C@@H](C)CN2C1=O (X5-[Orn(4R-OH,5R-OH)]T[Hyp][hTyr(3S-OH,4S-OH)]T[Pro(3S-OH,4S-Me)]; lactam 1-C) | 4.5 | 16 | 81.3 | 0.01 (≈ 0.00907 µM)
12 | CCCCOCCOc1ccc(C#Cc2ccc(-c3ccc(C(=O)N[C@H]4C[C@@H](O)[C@@H](O)NC(=O)[C@@H]5[C@@H](O)[C@@H](C)CN5C(=O)[C@H]([C@@H](C)O)NC(=O)[C@H]([C@H](O)[C@@H](O)c5ccc(O)cc5)NC(=O)[C@@H]5C[C@@H](O)CN5C(=O)[C@H]([C@@H](C)O)NC4=O)cc3)cc2)cc1 (X17-[Orn(4R-OH,5R-OH)]T[Hyp][hTyr(3S-OH,4S-OH)]T[Pro(3S-OH,4S-Me)]; lactam 1-C) |  | 10.6 | 81.9 | 0.02 (≈ 0.0167 µM)
13 | C[C@@H](O)[C@@H]1NC(=O)[C@H]([C@H](O)[C@@H](O)c2ccc(O)cc2)NC(=O)[C@@H]2C[C@@H](O)CN2C(=O)[C@H]([C@@H](C)O)NC(=O)[C@@H](NC(=O)c2ccc(-c3ccc(C#Cc4ccc(OCCOC(C)(C)C)cc4)cc3)cc2)C[C@@H](O)[C@@H](O)NC(=O)[C@@H]2[C@@H](O)[C@@H](C)CN2C1=O (X3-[Orn(4R-OH,5R-OH)]T[Hyp][hTyr(3S-OH,4S-OH)]T[Pro(3S-OH,4S-Me)]; lactam 1-C) | 0.2 | 7.6 | 82.4 | 0.02 (≈ 0.0167 µM)
14 | CCCCCCCCCCOc1ccc2cc(C(=O)N[C@H]3C[C@@H](O)[C@@H](O)NC(=O)[C@@H]4[C@@H](O)[C@@H](C)CN4C(=O)[C@H]([C@@H](C)O)NC(=O)[C@H]([C@H](O)[C@@H](O)c4ccc(O)cc4)NC(=O)[C@@H]4C[C@@H](O)CN4C(=O)[C@H]([C@@H](C)O)NC3=O)ccc2c1 (X9-[Orn(4R-OH,5R-OH)]T[Hyp][hTyr(3S-OH,4S-OH)]T[Pro(3S-OH,4S-Me)]; lactam 1-C) | 1.6 | 46.1 | 82.2 | 0.005 (≈ 0.00451 µM)
15 | CCCCCCOc1ccc(-c2ccc(-c3ccc(C(=O)N[C@H]4C[C@@H](O)[C@@H](O)NC(=O)[C@@H]5[C@@H](O)[C@@H](C)CN5C(=O)[C@H]([C@@H](C)O)NC(=O)[C@H]([C@H](O)[C@@H](O)c5ccc(O)cc5)NC(=O)[C@@H]5C[C@@H](O)CN5C(=O)[C@H]([C@@H](C)O)NC4=O)cc3)cc2)cc1 (X7-[Orn(4R-OH,5R-OH)]T[Hyp][hTyr(3S-OH,4S-OH)]T[Pro(3S-OH,4S-Me)]; lactam 1-C) | 0.8 | 6.8 |  | 0.03 (≈ 0.026 µM)

— ChEMBL document CHEMBL1128519, “Semisynthetic chemical modification of the antifungal lipopeptide echinocandin B (ECB): structure-activity studies of the lipophilic and geometric parameters of polyarylated acyl analogs of ECB” (J Med Chem, 1995)
